Consider 8 molecules from ChEMBL document CHEMBL1148485, “Synthesis and biological evaluation of new selective cytotoxic cyclolignans derived from podophyllotoxin” (J Med Chem, 2004).

Assay [1] is described as follows: Selectivity index is the ratio of IC50 of P-388 cell line to that of HT-29. The class given is functional.
The next assay relates to HT-29. The assay can be described thus: In vitro cytotoxicity against HT-29 (human colon carcinoma) cell line. It counts as functional, cell-based.
In the next assay the test system is A549. Briefly: In vitro cytotoxicity against A-549 (human lung carcinoma) cell line. It counts as functional, cell-based.
The test system of another assay is P388. Briefly: Tested in vitro for antineoplastic activity against P-388 (lymphoid neoplasm from DBA/2 mouse) tumor cell line. The class given is functional, cell-based. In a few lines: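 P-388 cells seeded at 1 × 10^4 cells/well in MEM–10% FCS containing graded compound concentrations. Incubated 4 days at 37 °C, 10% CO2, 98% humidity. Inhibition scored by inverted microscopy against untreated controls, which were kept in exponential growth. Mean of duplicate wells.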

Another assay concerns SK-MEL-28. The assay can be described thus: Tested in vitro for antineoplastic activity against MEL-28 (human melanoma) tumor cell line. The class given is functional, cell-based. Summed up: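 MEL-28 cells seeded at 2 × 10^4 cells/well in MEM–10% FCS containing graded compound concentrations. Incubated 4 days at 37 °C, 10% CO2, 98% humidity. Stained with crystal violet and inhibition judged against untreated controls, which were kept in exponential growth. Mean of duplicate wells.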

Molecules are shown by their SMILES.

As to `COC(=O)[C@@H]1C(/C=N/c2cc(C)c(C)cc2N)=Cc2cc3c(cc2C1c1cc(OC)c(OC)c(OC)c1)OCO3` (stereo not given in full), the Selectivity index in assay [1] is on record as 4.5. For the same molecule, the IC50 in the assay on HT-29 (Homo sapiens, HT-29) came out at 0.2 µM; in the assay on A549 (Homo sapiens, A549), 0.9 µM; in the assay with P388 it was 0.9 µM; in the assay with SK-MEL-28, 0.9 µM.
Regarding `COC(=O)[C@@H]1C(/C=N/c2nccs2)=Cc2cc3c(cc2C1c1cc(OC)c(OC)c(OC)c1)OCO3` (stereo not given in full), the Selectivity index in assay [1] is given as 8. For the same molecule, the IC50 was found to be 0.025 µM with HT-29 (Homo sapiens, HT-29); 0.25 µM in the assay on A549 (Homo sapiens, A549); 0.2 µM with P388; 0.25 µM in the assay on SK-MEL-28.
Take `COC(=O)[C@@H]1C(/C=N/CCO)=Cc2cc3c(cc2C1c1cc(OC)c(OC)c(OC)c1)OCO3` (stereo not given in full): in assay [1], the Selectivity index was 10. Also, the IC50 in the assay with HT-29 (Homo sapiens, HT-29) was 0.021 µM; in the assay with A549 (Homo sapiens, A549), 0.11 µM; in the assay on P388, 0.21 µM; with SK-MEL-28, 0.21 µM.
For the molecule `CCC/N=C/C1=Cc2cc3c(cc2C(c2cc(OC)c(OC)c(OC)c2)[C@@H]1C(=O)OC)OCO3` (stereo not given in full), the Selectivity index in assay [1] is 110. For the same molecule, the IC50 in the assay on HT-29 (Homo sapiens, HT-29) was determined as 0.01 µM; in the assay on A549 (Homo sapiens, A549), 0.11 µM; in the assay with P388, 1.1 µM.
In the case of `COC(=O)[C@@H]1C(/C=N/c2cc(OC)c(OC)c(OC)c2)=Cc2cc3c(cc2C1c1cc(OC)c(OC)c(OC)c1)OCO3` (stereo not given in full), in assay [1], the Selectivity index is 40. For the same molecule, the IC50 with HT-29 (Homo sapiens, HT-29) turned out to be 0.021 µM; with A549 (Homo sapiens, A549), 0.21 µM; in the assay on P388, 0.85 µM; in the assay on SK-MEL-28, 0.42 µM.
For `COC(=O)[C@@H]1C(/C=N/c2ccccc2)=Cc2cc3c(cc2C1c1cc(OC)c(OC)c(OC)c1)OCO3` (stereo not given in full) the same measures were 25, 0.02 µM, 0.02 µM, 0.5 µM and 1.2 µM.
For `CC/N=C/C1=Cc2cc3c(cc2[C@@H](c2cc(OC)c(OC)c(OC)c2)[C@@H]1C(=O)OC)OCO3` (stereo in doubt; 11), the 50% inhibitory concentration (IC50) in the assay on HT-29 (ht-29) was found to be 0.034 µM; in the assay with A549 (a549), 0.11 µM.
Consider `COC(=O)[C@@H]1C(C=O)=Cc2c(cc3c(c2OC)OCO3)[C@H]1c1cc(OC)c(OC)c(OC)c1`, for which the Selectivity index in assay [1] was determined as 55. Further, the IC50 in the assay on HT-29 (Homo sapiens, HT-29) came out at 0.02 µM; in the assay with A549 (Homo sapiens, A549), 0.22 µM; with P388 it was 1.1 µM.

In general, IC50 refers to the concentration that gives 50% inhibition. Read a low IC50 as inhibition by little substance.
